Test results from ChEMBL document CHEMBL1124009 (J Med Chem, 1988).
Positions of bridges follow the written chain, without caps; N, C: chain ends. Non-standard residues stand in square brackets, D forms with d. Residues, ends and D or L forms follow the SMILES beside them. dTic = O=C(O)[C@H]1Cc2ccccc2CN1; Pen = CC(C)(S)[C@H](N)C(=O)O

Key:
[1] = biological target: Mu-type opioid receptor (Rattus norvegicus, UniProt P33535); assay: Binding affinity in competition with [3H]- CTOP in Opioid receptor mu 1 binding to rat brain membrane
Chain of Mu-type opioid receptor (P33535 whole entry): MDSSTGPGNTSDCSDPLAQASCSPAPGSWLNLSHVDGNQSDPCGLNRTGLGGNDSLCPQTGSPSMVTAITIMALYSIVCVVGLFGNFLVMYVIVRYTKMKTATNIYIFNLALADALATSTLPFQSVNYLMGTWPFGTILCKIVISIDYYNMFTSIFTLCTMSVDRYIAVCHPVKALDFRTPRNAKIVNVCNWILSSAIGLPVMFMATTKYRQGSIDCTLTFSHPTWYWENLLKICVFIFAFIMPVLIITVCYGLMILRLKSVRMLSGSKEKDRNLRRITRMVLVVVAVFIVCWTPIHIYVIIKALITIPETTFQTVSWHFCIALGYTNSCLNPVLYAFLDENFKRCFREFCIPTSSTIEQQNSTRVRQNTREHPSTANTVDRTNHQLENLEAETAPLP
Procedure, shortened: (§1)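 Brains (minus cerebellum) of male Sprague–Dawley rats (200–250 g) were homogenized, preincubated 30 min at 25 °C and centrifuged twice at 43000g. Homogenate at 0.5% final was incubated with 0.5 nM [3H]CTOP (μ) or 1.0 nM [3H]DPDPE (δ) in 50 mM Tris-HCl pH 7.4 with 5 mM MgCl2, BSA 1 mg/mL and 100 μM PMSF, 120 min at 25 °C, in duplicate. Nonspecific binding was taken with 1 μM naloxone; bound label was filtered and scintillation counted; curves were fit by nonlinear least squares.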

[2] = organism: Cavia porcellus; assay: Negative logarithm of antagonist concentration that requires doubling of agonist concentration to induce original agonist response; conditions: read-out: pA2 (converted)
[3] = biological target: Delta-type opioid receptor (Rattus norvegicus, UniProt P33533); assay: Binding affinity in competition with [3H]- DPDPE in Opioid receptor delta 1 binding to rat brain membrane; procedure, shortened: as §1
Chain of Delta-type opioid receptor (P33533 whole entry): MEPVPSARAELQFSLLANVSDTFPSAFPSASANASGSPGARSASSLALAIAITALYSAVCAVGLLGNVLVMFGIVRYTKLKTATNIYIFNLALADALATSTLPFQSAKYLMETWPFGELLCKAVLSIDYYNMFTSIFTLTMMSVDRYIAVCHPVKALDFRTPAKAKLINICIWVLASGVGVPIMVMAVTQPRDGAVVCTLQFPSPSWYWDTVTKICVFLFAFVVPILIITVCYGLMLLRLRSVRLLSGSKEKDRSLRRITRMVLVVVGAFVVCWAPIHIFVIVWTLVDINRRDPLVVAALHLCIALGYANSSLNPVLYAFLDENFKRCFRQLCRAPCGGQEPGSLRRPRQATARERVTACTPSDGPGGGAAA

[4] = Ratio of selective binding affinity of mu receptor to that of somatostatin receptor
[5] = biological target: Opioid receptors; mu & delta (Rattus norvegicus) (UniProt P33533+P33535); assay: Ratio of selective binding affinity of mu receptor to that of delta opioid receptor; type: protein assay
Chain of Opioid receptors; mu & delta (Rattus norvegicus) (P33533 whole entry, looked up): as the sequence (P33533 whole entry) above
Chain of Opioid receptors; mu & delta (Rattus norvegicus) (P33535 whole entry, looked up): as the sequence (P33535 whole entry) above

[6] = organism: Cavia porcellus; assay: Intrinsic agonist activity in guinea Pig Ileum (GPI) was determined; type: functional; conditions: filed as agonist
Procedure, shortened: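 Longitudinal muscle–myenteric plexus strips of ileum from male Hartley guinea pigs (200–500 g) sat in Krebs–bicarbonate at 37 °C under 95% O2/5% CO2 at 1 g tension. Strips were field-stimulated at 0.1 Hz with 0.4-ms supramaximal pulses, and isometric twitches were recorded. Agonist action was taken as twitch inhibition. pA2 came from PL017 (μ agonist) dose–response curves without and with several antagonist concentrations.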

[7] = biological target: Mu-type opioid receptor (Rattus norvegicus) (UniProt P33535); assay: Percentage inhibition in competition with [3H]- CTOP in Opioid receptor mu 1 binding to rat brain membrane at 10000 nM
Chain of Mu-type opioid receptor (Rattus norvegicus) (P33535 whole entry): as above

[8] = biological target: Somatostatin receptor; assay: Binding affinity in competition with [125I]- CGP-23996 in somatostatin receptor binding to rat brain membrane
Procedure, shortened: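 Rat whole-brain membranes (adult male Sprague–Dawley) at 1.0% final tissue were incubated with 0.2 nM [125I]CGP 23,996 and analogues at 100–0.3 μM. Buffer was 50 mM Tris pH 7.4 with 2.0 mg/mL BSA, 20 μg/mL bacitracin and 5 mM MgCl2. Incubation ran 1 h at 37 °C and ended by rapid filtration through BSA-soaked GF/B filters.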

[9] = biological target: Mu-type opioid receptor (Rattus norvegicus) (UniProt P33535); assay: Binding affinity of compound in competition with [3H]- CTOP in Opioid receptor mu 1 binding to rat brain membrane at 10000 nM

Row | SMILES | IC50 [1] [nM] | Kb [2] [nM] | IC50 [3] [nM] | further results
1 | C[C@@H](O)[C@H](NC(=O)[C@H]1NC(=O)[C@H]([C@@H](C)O)NC(=O)[C@H](CCCN=C(N)N)NC(=O)[C@@H](Cc2c[nH]c3ccccc23)NC(=O)[C@H](Cc2ccc(O)cc2)NC(=O)[C@@H](NC(=O)[C@H]2Cc3ccccc3CN2)CSSC1(C)C)C(N)=O (H-[dTic]CY[dW]RT[Pen]T-NH2; disulfide 2-7) | 1.2 | 2.04 | 1270 | 
2 | CC(C)[C@H](NC(=O)[C@H]1NC(=O)[C@H]([C@@H](C)O)NC(=O)[C@H](CCCCN)NC(=O)[C@@H](Cc2c[nH]c3ccccc23)NC(=O)[C@H](Cc2ccc(O)cc2)NC(=O)[C@@H](NC(=O)[C@H]2Cc3ccccc3CN2)CSSC1(C)C)C(N)=O | 46 | 257 | 2120 | 
3 | C[C@@H](O)[C@H](NC(=O)[C@H]1NC(=O)[C@H]([C@@H](C)O)NC(=O)[C@H](CCCN)NC(=O)[C@@H](Cc2c[nH]c3ccccc23)NC(=O)[C@H](Cc2ccc(O)cc2)NC(=O)[C@@H](NC(=O)[C@H]2Cc3ccccc3CN2)CSSC1(C)C)C(N)=O | 1.4 | 41.7 | 16000 | 
4 | C[C@@H](O)[C@H](NC(=O)[C@H]1NC(=O)[C@H]([C@@H](C)O)NC(=O)[C@H](CCCCN)NC(=O)C(Cc2c[nH]c3ccccc23)NC(=O)[C@@H](Cc2ccc(O)cc2)NC(=O)[C@@H](NC(=O)[C@H]2Cc3ccccc3CN2)CSSC1(C)C)C(N)=O (stereo in doubt) | 1.2 | 7.94 | 9320 | 
5 | C[C@@H](O)[C@@H]1NC(=O)[C@H](CCCCN)NC(=O)C(Cc2c[nH]c3ccccc23)NC(=O)[C@H](Cc2ccc(O)cc2)NC(=O)[C@@H](NC(=O)[C@H](N)Cc2ccccc2)CSSC(C)(C)[C@@H](C(=O)N[C@@H](CO)C(N)=O)NC1=O (stereo in doubt) | 20 | 575 | > 10000 | 
6 | C[C@@H](O)[C@H](NC(=O)[C@H]1NC(=O)[C@H]([C@@H](C)O)NC(=O)[C@H](CCCCN)NC(=O)[C@@H](Cc2c[nH]c3ccccc23)NC(=O)[C@H](Cc2ccc(O)cc2)NC(=O)[C@@H](NC(=O)[C@H](N)Cc2ccccc2)CSSC1(C)C)C(N)=O |  | 79.4 | 1150 | 
7 | C[C@@H](O)[C@H](NC(=O)[C@H]1NC(=O)[C@H]([C@@H](C)O)NC(=O)[C@H](CCCCN)NC(=O)C(Cc2c[nH]c3ccccc23)NC(=O)[C@H](Cc2ccc(O)cc2)NC(=O)[C@@H](NC(=O)C(N)Cc2c[nH]c3ccccc23)CSSC1(C)C)C(N)=O (stereo in doubt) |  |  |  | Ratio [4]: 254; Ratio [5]: > 1590; Activity [6]: Agonist
8 | C[C@@H](O)[C@H](NC(=O)[C@H]1NC(=O)[C@H](CC(N)=O)NC(=O)[C@H](Cc2ccc(O)cc2)NC(=O)[C@@H](NC(=O)[C@@H](N)Cc2ccccc2)CSSC1(C)C)C(N)=O |  |  |  | inhibition [7]: 17%; IC50 [8]: > 100000 nM
9 | C[C@@H](O)[C@H](NC(=O)[C@H]1NC(=O)[C@H]([C@@H](C)O)NC(=O)[C@H](CCCNC(=N)N)NC(=O)[C@@H](Cc2c[nH]c3ccccc23)NC(=O)[C@H](Cc2ccc(O)cc2)NC(=O)[C@@H](NC(=O)[C@H](N)Cc2ccccc2)CSSC1(C)C)C(N)=O |  | 75.9 |  | Ratio [4]: 4020; Ratio [5]: 2530; IC50 [8]: 8452 nM
10 | C[C@@H](O)[C@H](NC(=O)[C@@H]1NC(=O)[C@H](CCCCN)NC(=O)C(Cc2c[nH]c3ccccc23)NC(=O)[C@H](Cc2ccc(O)cc2)NC(=O)[C@@H](NC(=O)[C@@H](N)Cc2ccccc2)CSSC1(C)C)C(N)=O (stereo in doubt) |  |  |  | inhibition [9]: 18%
